Test results: publication PMC6460348 (ChemistryOpen, 2019)

Biological target: wild type XIAP‐BIR1 (Homo sapiens, UniProt P98170)
Test: MicroScale Thermophoresis
Assay type: binding
Method in brief: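 Human XIAP-BIR1 domain (wild type, or R62S, D71A, R82S or V86E point mutant made by site-directed mutagenesis), expressed from pET28b and purified. Lysines were covalently dye-labelled, and protein was held at 100 nM. Test compound was added as a two-fold series, final 30 nM–1.0 mM or 300 nM–10 mM. Assay at 24 °C in 50 mM Tris-HCl pH 8, 200 mM NaCl, 10 % glycerol, 10 mM DTT, 0.05 % Tween20, with 20 % LED and medium MST power. Kd was fitted from unbound/bound response values.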

wild type XIAP‐BIR1, sequence (P98170 10-99 limits assumed): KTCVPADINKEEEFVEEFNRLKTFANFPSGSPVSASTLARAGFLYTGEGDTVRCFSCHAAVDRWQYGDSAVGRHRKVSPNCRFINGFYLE

Structure (SMILES): Cc1ccc(C(=O)Nc2ccc(S(=O)(=O)O)c3cc(S(=O)(=O)O)cc(S(=O)(=O)O)c23)cc1NC(=O)c1cccc(NC(=O)Nc2cccc(C(=O)Nc3cc(C(=O)Nc4ccc(S(=O)(=O)O)c5cc(S(=O)(=O)O)cc(S(=O)(=O)O)c45)ccc3C)c2)c1 [Suramin]
- Kd: 612 ± 109 µM
